# ChEMBL document CHEMBL5705891, “Small-molecule kinase inhibitors provide insight into Mps1 cell cycle function” (Nat Chem Biol, 2010)
# Activity calls are given as the source filed them. The rule behind the calls is not given here.
# Experiments:
# [1] = target: Misshapen-like kinase 1 (Homo sapiens) (UniProt Q8N4C8); experiment: Inhibition of MINK (unknown origin) assessed as residual enzyme activity at 10 uM by Ambit kinase binding assay relative to control
# [2] = target: Insulin receptor-related protein (Homo sapiens, UniProt P14616); experiment: Inhibition of INSRR (unknown origin) assessed as residual enzyme activity at 10 uM by Ambit kinase binding assay relative to control
# [3] = target: Mitogen-activated protein kinase 3 (Homo sapiens) (UniProt P27361); experiment: Inhibition of ERK1 (unknown origin) assessed as residual enzyme activity at 10 uM by Ambit kinase binding assay relative to control
# [4] = target: Aurora kinase B (Homo sapiens) (UniProt Q96GD4); experiment: Inhibition of Aurora B activation in human U2OS cells by Western blot analysis; type: cell-based
# U2OS [5] = experiment: Induction of aneuploidy in UTRM10 cells (unknown origin) expressing wild-type LAP-tagged Mps1 at 5 uM treated for 48 hrs by FACS analysis; type: functional, cell-based
# Method in brief: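 UTRM10 cells expressing RNAi-resistant LAP-Mps1 WT or M602Q were treated with compound or DMSO for 48 h, then DNA content was analysed by FACS.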
# U2OS [6] = experiment: Induction of chromosome mis-segregation in human U2OS cells expressing histone H2B-GFP at 5 to 10 uM treated for 4 hrs followed by MG132 treatment for 30 to 60 mins and subsequent replacement of medium containing MG132 measured after 30 mins by immunofluoresence analysis; type: functional, cell-based; conditions: dose 5-10 µM, time 4.5-5 hrs
# [7] = Inhibition of Mps1 in nocodazole-treated Potoroo PTK2 cells expressing EyFP-tagged human Mad2 assessed as decrease in Mad2 recruitment to kinetochore at 10 uM incubated for 1 hr by fluorescence based imaging analysis relative to nocodazole; set-up: species or system Pt K2; conditions: Potorous tridactylus
# Method in brief: (§1)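 PtK2 (male Potorous tridactylus kidney) cells stably expressing human Mad2-EYFP, cultured in Advanced MEM with 2% FBS. Cells were pretreated 1 h with 10 μM inhibitor or DMSO, then given DMSO or nocodazole (200 ng·ml⁻¹). Time-lapse imaging ran at 37°C from NEBD. Kinetochore Mad2-EYFP density was background-corrected and normalized. N=20–29 cells; 95% CI; Student's t test.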
# A549 = experiment: Antiproliferative activity against human A549 cells at 10 uM measured after 96 hrs in presence of Z-VAD-FMK by Syto60 staining based assay; type: functional, cell-based
# U2OS [8] = experiment: Antiproliferative activity against human U2OS cells at 10 uM incubated for 4 days by Syto60 staining based assay; type: functional, cell-based; conditions: time 4.0 day
# Method in brief: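 Proliferation read by Syto60 nucleic acid stain fluorescence (excitation 635 nm, emission 695 nm) after treatment for up to 96 h. Each time point normalized to its DMSO control. Mean ± SD from 4 independent experiments. Cells kept at 37°C, 5% CO2 in 10% FBS-supplemented medium.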
# U2OS [9] = experiment: Reversal of paclitaxel-induced mitotic arrest in human U2OS cells assessed as Ser10 phosphorylated Histone H3-positive 4c population at 10 uM incubated for 16 hrs by flow cytometry (reference value: 25 %); type: functional
# [10] = target: Aurora kinase B (Homo sapiens) (UniProt Q96GD4); experiment: Inhibition of Aurora B phosphorylation at Thr232 in human U2OS cells by Western blot analysis; type: cell-based
# Method in brief: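 Thymidine-released U2OS cells were treated with inhibitor or DMSO for 1 hr before mitotic entry, then with taxol (1 μM) plus MG132 (10 μM). Mitotic cells were collected by shake-off and immunoblotted for phospho-Aurora B (Thr232). Cyclin B served as the mitotic marker and the Mps1 mobility shift as autophosphorylation.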
# U2OS [11] = experiment: Induction of premature entry into anaphase in thymidine-treated human U2OS cells expressing H2B-GFP and Plk4 overexpression measured for 30 mins by time lapse imaging analysis relative to control; type: functional; conditions: 0.5 h
# Method in brief: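 Doxycycline-inducible Plk4 U2OS cells expressing H2B-GFP were blocked with thymidine for 18 hrs and released into doxycycline (2 μg·ml⁻¹) for 10 hrs. A second 18-hr thymidine block followed, then release for 6 hrs before 5 μM inhibitor, with or without Plk4 induction. Cells were imaged by time-lapse at 37°C, 5% CO₂, timed from NEBD, and bipolar versus multipolar anaphases were scored. Values are mean ± SD of 3 independent experiments.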
# [12] = Inhibition of Mps1 in Potoroo PTK2 cells expressing EyFP-tagged human Mad2 assessed as decrease in Mad2 recruitment to kinetochore at 10 uM incubated for 1 hr by fluorescence based imaging analysis relative to control; set-up: species or system Pt K2; conditions: Potorous tridactylus; method in brief: as §1
# HeLa S3 = experiment: Effect on thymidine-treated human HeLa S3 cell populations after one cell doubling at 10 uM incubated for 4 hrs followed by thymidine release by immunofluorescence imaging analysis; type: functional, cell-based
# [13] = target: Tyrosine-protein kinase receptor UFO (Homo sapiens) (UniProt P30530); experiment: Inhibition of AXL (unknown origin) assessed as residual enzyme activity at 10 uM by Ambit kinase binding assay relative to control
# [14] = Inhibition of Mps1 in Potoroo PTK2 cells expressing EyFP-tagged human Mad2 assessed as reduction in time spent in mitosis at 10 uM incubated for 1 hr by fluorescence based imaging analysis relative to control; set-up: species or system Pt K2; conditions: Potorous tridactylus
# Method in brief: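 Randomly cycling PtK2 cells stably expressing hsMad2-EYFP were pretreated 1 h with 10 μM inhibitor, DMSO or no treatment. Time-lapse imaging at 37°C, 5% CO₂ scored mitotic duration from NEB to NER. Average time was reported (N=26–29); 95% CI; Student's t test.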
# [15] = target: Serine/threonine-protein kinase 24 (Homo sapiens) (UniProt Q9Y6E0); experiment: Inhibition of MST3 (unknown origin) assessed as residual enzyme activity at 10 uM by Ambit kinase binding assay relative to control
# [16] = target: SRSF protein kinase 1 (Homo sapiens) (UniProt Q96SB4); experiment: Inhibition of SRPK1 (unknown origin) assessed as residual enzyme activity at 10 uM by Ambit kinase binding assay relative to control
# [17] = target: Aurora kinase C (Homo sapiens) (UniProt Q9UQB9); experiment: Inhibition of AURKC (unknown origin) assessed as residual enzyme activity at 10 uM by Ambit kinase binding assay relative to control
# [18] = target: Ribosomal protein S6 kinase alpha-4 (Homo sapiens) (UniProt O75676); experiment: Inhibition of RPS6KA4 kinase domain 2 (unknown origin) assessed as residual enzyme activity at 10 uM by Ambit kinase binding assay relative to control
# [19] = target: SRSF protein kinase 3 (Homo sapiens) (UniProt Q9UPE1); experiment: Inhibition of SRPK3 (unknown origin) assessed as residual enzyme activity at 10 uM by Ambit kinase binding assay relative to control
# [20] = target: Serine/threonine-protein kinase TAO3 (Homo sapiens) (UniProt Q9H2K8); experiment: Inhibition of TAOK3 (unknown origin) assessed as residual enzyme activity at 10 uM by Ambit kinase binding assay relative to control
# [21] = target: Death-associated protein kinase 1 (Homo sapiens) (UniProt P53355); experiment: Inhibition of DAPK1 (unknown origin) assessed as residual enzyme activity at 10 uM by Ambit kinase binding assay relative to control
# [22] = target: MAP kinase-interacting serine/threonine-protein kinase 2 (Homo sapiens) (UniProt Q9HBH9); experiment: Inhibition of MKNK2 (unknown origin) assessed as residual enzyme activity at 10 uM by Ambit kinase binding assay relative to control
# Aurora kinase B (Homo sapiens), sequence (Q96GD4 whole entry): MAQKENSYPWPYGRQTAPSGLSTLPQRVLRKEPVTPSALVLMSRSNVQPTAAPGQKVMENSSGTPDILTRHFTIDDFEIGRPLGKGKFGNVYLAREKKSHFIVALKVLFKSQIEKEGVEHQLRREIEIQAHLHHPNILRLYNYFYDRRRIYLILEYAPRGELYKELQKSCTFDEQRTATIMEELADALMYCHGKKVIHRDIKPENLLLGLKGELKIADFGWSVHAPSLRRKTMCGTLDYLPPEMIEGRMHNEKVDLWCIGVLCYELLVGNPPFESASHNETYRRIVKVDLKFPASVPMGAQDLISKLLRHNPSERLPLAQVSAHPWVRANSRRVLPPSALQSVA
# Mitogen-activated protein kinase 3 (Homo sapiens), sequence (P27361 whole entry): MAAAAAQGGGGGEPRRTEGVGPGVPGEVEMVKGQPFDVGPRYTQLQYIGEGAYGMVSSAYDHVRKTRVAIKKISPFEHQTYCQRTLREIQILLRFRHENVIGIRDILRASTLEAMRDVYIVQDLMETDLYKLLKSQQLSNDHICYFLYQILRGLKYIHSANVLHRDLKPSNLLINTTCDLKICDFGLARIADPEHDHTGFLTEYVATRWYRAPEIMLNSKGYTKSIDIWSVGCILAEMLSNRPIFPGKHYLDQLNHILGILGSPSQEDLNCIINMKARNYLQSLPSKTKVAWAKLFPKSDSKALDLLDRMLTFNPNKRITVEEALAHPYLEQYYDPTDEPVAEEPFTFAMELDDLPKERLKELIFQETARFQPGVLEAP
# Tyrosine-protein kinase receptor UFO (Homo sapiens), sequence (P30530 whole entry): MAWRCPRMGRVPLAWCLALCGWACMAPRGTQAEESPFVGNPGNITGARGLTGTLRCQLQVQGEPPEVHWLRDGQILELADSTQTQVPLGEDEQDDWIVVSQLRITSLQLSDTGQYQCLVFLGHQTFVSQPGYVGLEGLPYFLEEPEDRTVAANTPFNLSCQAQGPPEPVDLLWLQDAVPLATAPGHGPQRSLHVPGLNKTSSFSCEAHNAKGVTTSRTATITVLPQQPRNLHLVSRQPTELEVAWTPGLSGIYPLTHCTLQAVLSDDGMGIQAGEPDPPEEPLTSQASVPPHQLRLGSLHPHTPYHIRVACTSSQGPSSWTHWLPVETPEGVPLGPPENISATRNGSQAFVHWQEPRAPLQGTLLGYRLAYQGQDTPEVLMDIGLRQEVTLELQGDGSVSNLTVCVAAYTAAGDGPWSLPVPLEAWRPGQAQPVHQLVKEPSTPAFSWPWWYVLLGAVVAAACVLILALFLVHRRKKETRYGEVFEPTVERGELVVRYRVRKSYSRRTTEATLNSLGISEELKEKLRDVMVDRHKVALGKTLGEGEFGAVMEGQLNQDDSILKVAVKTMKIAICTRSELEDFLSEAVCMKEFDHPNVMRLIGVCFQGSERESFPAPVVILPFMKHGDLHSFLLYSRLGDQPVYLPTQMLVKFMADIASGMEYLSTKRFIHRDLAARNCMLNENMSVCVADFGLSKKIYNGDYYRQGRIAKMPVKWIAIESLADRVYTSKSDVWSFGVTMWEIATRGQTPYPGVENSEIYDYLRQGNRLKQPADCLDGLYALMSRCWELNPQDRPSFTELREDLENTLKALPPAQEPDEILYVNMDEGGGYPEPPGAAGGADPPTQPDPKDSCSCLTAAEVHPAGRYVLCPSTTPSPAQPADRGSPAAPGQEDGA
# Insulin receptor-related protein, sequence (P14616 27-742 limits assumed): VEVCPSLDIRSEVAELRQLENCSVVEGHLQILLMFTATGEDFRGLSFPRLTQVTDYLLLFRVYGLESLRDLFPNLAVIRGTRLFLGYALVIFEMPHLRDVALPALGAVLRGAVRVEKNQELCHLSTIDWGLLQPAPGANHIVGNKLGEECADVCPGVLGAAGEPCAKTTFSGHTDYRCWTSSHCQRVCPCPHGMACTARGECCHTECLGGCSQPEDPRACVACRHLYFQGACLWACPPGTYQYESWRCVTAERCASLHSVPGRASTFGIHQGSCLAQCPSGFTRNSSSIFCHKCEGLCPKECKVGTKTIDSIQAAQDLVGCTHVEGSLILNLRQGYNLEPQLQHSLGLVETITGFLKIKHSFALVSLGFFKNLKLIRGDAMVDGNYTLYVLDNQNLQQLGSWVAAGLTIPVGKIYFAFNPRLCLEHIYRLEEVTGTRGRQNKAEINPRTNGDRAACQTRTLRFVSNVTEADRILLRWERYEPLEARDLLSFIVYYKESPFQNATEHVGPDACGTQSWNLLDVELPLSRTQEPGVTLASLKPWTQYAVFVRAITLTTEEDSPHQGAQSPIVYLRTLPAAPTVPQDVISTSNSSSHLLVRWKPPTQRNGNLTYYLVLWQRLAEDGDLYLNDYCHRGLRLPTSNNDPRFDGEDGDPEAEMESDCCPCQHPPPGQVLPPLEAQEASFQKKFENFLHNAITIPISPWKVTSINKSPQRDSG
# Insulin receptor-related protein, sequence (P14616 747-1297 limits assumed): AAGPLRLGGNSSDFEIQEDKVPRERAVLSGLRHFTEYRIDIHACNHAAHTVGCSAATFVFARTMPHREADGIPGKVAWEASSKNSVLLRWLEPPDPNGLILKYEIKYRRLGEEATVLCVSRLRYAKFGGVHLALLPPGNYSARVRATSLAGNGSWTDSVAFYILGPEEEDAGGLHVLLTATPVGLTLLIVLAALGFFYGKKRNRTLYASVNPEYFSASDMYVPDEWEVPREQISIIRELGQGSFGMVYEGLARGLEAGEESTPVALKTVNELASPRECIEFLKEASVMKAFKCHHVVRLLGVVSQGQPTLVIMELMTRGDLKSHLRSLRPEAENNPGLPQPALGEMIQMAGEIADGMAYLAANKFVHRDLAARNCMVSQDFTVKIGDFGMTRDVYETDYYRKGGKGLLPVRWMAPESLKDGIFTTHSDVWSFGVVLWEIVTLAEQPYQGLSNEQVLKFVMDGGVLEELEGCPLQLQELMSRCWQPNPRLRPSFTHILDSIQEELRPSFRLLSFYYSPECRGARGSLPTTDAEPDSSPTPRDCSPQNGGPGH
# SRSF protein kinase 3 (Homo sapiens), sequence (Q9UPE1 whole entry): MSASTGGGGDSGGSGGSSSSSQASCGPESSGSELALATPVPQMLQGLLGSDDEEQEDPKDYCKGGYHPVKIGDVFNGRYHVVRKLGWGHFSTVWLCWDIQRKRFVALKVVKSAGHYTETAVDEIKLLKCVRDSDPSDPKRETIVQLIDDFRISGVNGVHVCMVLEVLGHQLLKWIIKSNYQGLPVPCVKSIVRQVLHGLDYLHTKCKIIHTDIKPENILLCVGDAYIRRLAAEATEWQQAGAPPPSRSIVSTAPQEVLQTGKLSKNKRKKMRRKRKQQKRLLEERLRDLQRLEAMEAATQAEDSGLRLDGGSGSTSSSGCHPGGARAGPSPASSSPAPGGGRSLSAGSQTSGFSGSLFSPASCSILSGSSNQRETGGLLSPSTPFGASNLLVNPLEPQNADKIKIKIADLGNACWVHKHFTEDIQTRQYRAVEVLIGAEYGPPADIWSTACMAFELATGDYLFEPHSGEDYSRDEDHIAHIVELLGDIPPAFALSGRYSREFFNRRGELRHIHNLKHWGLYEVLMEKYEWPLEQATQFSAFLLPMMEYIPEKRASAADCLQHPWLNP
# Serine/threonine-protein kinase 24 (Homo sapiens), sequence (Q9Y6E0 whole entry, looked up): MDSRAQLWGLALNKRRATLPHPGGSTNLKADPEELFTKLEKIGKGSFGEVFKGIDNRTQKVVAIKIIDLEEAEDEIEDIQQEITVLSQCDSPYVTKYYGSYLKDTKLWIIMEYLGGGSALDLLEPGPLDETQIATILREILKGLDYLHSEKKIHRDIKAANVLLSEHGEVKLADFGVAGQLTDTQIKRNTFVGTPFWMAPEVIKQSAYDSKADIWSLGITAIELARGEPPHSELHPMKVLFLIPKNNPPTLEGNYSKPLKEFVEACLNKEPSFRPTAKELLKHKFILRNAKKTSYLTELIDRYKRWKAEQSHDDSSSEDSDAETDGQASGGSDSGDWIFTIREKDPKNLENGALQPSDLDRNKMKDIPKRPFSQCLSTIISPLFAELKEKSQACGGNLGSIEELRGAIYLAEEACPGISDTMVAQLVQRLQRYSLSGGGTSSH
# Serine/threonine-protein kinase TAO3 (Homo sapiens), sequence (Q9H2K8 whole entry): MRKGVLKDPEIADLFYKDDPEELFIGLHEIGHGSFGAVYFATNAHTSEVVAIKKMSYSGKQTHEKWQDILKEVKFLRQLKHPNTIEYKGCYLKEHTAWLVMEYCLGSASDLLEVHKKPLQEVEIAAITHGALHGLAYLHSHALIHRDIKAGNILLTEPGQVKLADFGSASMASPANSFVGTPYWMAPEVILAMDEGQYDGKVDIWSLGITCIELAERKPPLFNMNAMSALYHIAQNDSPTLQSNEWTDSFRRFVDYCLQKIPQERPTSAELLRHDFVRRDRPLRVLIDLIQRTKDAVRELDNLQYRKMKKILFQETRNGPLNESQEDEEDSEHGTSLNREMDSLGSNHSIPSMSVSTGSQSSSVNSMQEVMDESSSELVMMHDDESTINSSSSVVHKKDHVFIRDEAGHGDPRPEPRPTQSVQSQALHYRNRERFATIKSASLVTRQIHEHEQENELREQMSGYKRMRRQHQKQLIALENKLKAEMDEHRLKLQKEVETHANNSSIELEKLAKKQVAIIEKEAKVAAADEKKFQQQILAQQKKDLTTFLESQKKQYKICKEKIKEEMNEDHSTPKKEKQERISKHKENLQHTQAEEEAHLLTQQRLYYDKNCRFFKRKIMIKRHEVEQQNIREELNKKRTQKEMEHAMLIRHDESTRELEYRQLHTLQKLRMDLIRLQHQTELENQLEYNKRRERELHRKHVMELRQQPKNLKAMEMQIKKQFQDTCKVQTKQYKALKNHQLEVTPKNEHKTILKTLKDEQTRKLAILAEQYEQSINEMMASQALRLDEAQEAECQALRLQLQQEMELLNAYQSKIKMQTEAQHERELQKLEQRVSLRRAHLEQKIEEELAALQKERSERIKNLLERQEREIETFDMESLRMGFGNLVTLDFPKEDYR
smiles,measurement,setting,value
COc1cc(N2CCC(O)CC2)ccc1Nc1cc(Nc2ccccc2S(=O)(=O)C(C)C)c2cc[nH]c2n1,Activity,[1],34%
same,Activity,[2],2%
same,Activity,[3],23%
same,inhibition,[4],Active
same,Activity,U2OS [5],Active
same,Activity,U2OS [6],Active
same,inhibition at 10 µM,[7],70%
same,Activity,A549,Active
same,Activity,U2OS [8],Active
same,Activity,U2OS [9],1%
same,inhibition,[10],Active
same,Activity,U2OS [11],~60%
same,inhibition at 10 µM,[12],80%
same,Activity,HeLa S3,inactive
same,Activity,[13],19%
same,inhibition at 10 µM,[14],~40%
O=C1c2ccccc2-c2n[nH]c3cccc1c23,Activity,[15],1.8%
same,Activity,[16],32%
same,Activity,[17],23%
same,Activity,[18],3.4%
same,Activity,[19],32%
same,Activity,[20],22%
same,Activity,[21],1.4%
same,Activity,[22],1.9%
